From PubChem BioAssay
Calls of active or inactive are those of the source.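 The calls were made as follows, unless noted: active = visually confirmed hit in the image check and inhibition above 20%; inconclusive = visually confirmed hit but inhibition not above 20%; inactive = no visual hit in the image check.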

How the values were obtained:
[1] = inhibitors of TNFa-induced NFkB p65 translocation, primary screen, imaging, HUVEC, MLSMR starter and 10KST1 sets (AID 438;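 active = inhibition above 20% together with a positive visual image hit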;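 also: compound added about 3h40 before a 20 min TNFalpha stimulation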;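 as to inhibition: signal is the nuclear over cytoplasmic p65 intensity ratio per well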); settings: HUVEC TNFa-induced p65 nuclear translocation; cell count: measured here: nuclei count (cytotoxicity indicator), at 2.08 µM; inhibition: at 2 µM, stronger effect = higher value, 0% TNFa-plus-vehicle, 100% no-TNFa wells
[2] = reduction of polyQ htt aggregates in cells – imaging, exon1htt(103Q)mCFP cells, high-content imaging, primary screen (AID 483;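 active = visual image review flags a hit and inhibition of aggregation exceeds 20%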;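 also: compound exposure lasted 3 days before fixation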;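 as to nuclei count: percent of the per-plate median nuclei count of sample wells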); settings: exon1htt(103Q)mCFP cell line, aggregate imaging, at 2 µM; inhibition of aggregation: stronger effect = higher value; nuclei count: measured here: cell count, toxicity
[3] = endothelial E-selectin expression blockers – imaging, HUVEC, immunofluorescence, MLSMR starter and 10KST1 sets, primary screen (AID 487); settings: HUVEC TNFalpha-induced E-selectin immunofluorescence imaging, at 2 µM; inhibition: stronger effect = higher value; nuclei count: measured here: cell number, toxicity;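 as to inhibition: signal is fraction of cell area covered by stained E-selectin grains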;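 as to nuclei count: 100% = median nuclei count of all wells on the same plate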
[4] = target: Voltage-gated potassium channel subunit beta-2 (Rattus norvegicus) (UniProt P62483); experiment: inhibitors of rat Kvbeta2 reductase activity – biochemical, NADPH fluorescence, primary screen (AID 622;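 active = fluorescence slope higher than the sample average by over 3 SD, cut at about -0.22 in these data, passing the limit was not always enough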;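 also: slope of raw intensity against log time taken from 70 to 1610 s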); settings: recombinant KvBeta, 4-cyanobenzaldehyde reduction, at 10 µM, stronger effect = higher value
Voltage-gated potassium channel subunit beta-2 (Rattus norvegicus), sequence (P62483 whole entry, looked up): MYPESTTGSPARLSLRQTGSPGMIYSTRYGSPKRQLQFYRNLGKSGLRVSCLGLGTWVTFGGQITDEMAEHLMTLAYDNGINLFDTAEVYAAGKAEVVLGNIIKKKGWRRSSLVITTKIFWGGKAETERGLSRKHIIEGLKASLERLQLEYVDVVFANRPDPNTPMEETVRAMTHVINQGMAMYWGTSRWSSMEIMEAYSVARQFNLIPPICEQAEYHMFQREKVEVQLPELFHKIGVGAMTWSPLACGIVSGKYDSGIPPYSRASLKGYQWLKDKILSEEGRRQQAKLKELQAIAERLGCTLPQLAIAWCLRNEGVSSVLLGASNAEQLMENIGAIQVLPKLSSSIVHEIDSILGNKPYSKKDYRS

[5] = target: Voltage-gated potassium channel subunit beta-2 (Rattus norvegicus) (UniProt P62483); experiment: enhancers of rat Kvbeta2 NADPH turnover – biochemical, NADPH fluorescence, primary screen (AID 623;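 active = NADPH fluorescence slope more negative than the mean of all samples by about 3 SD, 99.7% confidence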;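 also: fluorescence intensity change per second fitted from 20 to 320 s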); settings: Recombinant KvBeta, NADPH fluorescence decrease slope, 10 min; at 10 µM; stronger effect = lower value
[6] = target: Muscarinic acetylcholine receptor M4 (Homo sapiens) (UniProt P08173); experiment: M4-linked GIRK flux change, two-sided – cell-based, HEK293 M4/GIRK, thallium flux, BTC-AM, M4 allosteric agonist project, primary screen (AID 625;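 active = fluorescence slope after compound addition differing from the mean of all tested samples at 99.7% confidence, mostly higher but some lower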;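 also: thallium influx through GIRK channels coupled to M4 in HEK293 cells with BTC-AM dye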); settings: at 10 µM, actives lie on both sides
Muscarinic acetylcholine receptor M4 (Homo sapiens), sequence (P08173 whole entry, looked up): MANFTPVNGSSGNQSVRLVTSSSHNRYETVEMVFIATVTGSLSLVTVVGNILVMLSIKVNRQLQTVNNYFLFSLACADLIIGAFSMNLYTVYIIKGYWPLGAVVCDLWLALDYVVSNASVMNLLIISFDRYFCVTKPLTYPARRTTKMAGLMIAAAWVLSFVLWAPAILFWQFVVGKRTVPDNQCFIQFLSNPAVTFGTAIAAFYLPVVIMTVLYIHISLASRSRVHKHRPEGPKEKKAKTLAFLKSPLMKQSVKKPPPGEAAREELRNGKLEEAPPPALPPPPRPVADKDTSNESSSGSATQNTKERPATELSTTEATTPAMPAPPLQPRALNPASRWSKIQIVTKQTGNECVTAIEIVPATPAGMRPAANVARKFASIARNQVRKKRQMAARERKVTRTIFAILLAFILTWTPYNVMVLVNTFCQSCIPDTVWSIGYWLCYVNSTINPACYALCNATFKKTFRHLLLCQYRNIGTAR
In short: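 assay system = HEK293 cells with M4 receptor and GIRK channels | medium = pH 7.3 thallium assay buffer | doses = 10 µM final, single point | timing = cells overnight at 37 °C, BTC-AM loading 1 h, reads 2 min total | signal = BTC-AM fluorescence, 1 Hz kinetic reads | read-out = post-addition slope, 15–24 s, of baseline-normalized fluorescence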

[7] = blockers of RIG-like receptor reporter activation – cell-based, Sendai virus stimulus, luciferase, 10K MLSCN set, TLR/RLR signaling modifier project, primary screen (AID 602276;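 active = inhibition at or above 50% at 10 µM; inactive = inhibition below 50%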;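 also: firefly luciferase from ISG56 promoter only with Renilla not read in this screen; 0% = Sendai virus plus DMSO and 100% = medium plus DMSO without virus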); settings: HEK293 RL24 IRF3 luciferase reporter, at 10 µM, stronger effect = higher value
[8] = TLR3 IRF3 reporter activation blockers – cell-based, poly I:C stimulus, luciferase, 10K MLSCN set, primary screen (AID 602277;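 active = inhibition of the reporter signal at or above 50%; inactive = inhibition below 50%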); settings: HEK293-TLR3 RL24 IRF3 luciferase reporter, at 10 µM, stronger effect = higher value

| Compound | cell count [1] | inhibition [1] | inhibition of aggregation [2] | nuclei count [2] [%] | inhibition [3] | nuclei count [3] [%] | fluorescence slope [4] | NADPH fluorescence slope [5] | fluorescence slope [6] | inhibition [7] | inhibition [8] |
| --- | --- | --- | --- | --- | --- | --- | --- | --- | --- | --- | --- |
| CC(=O)Nc1ccc(Cl)c(C(N)=O)c1 | 445 | -0.6% (inactive) | -12.1% (inactive) | 94.4 | -97.8% (inactive) | 113 | -0.581 (inactive) | -7.9e-05 (inactive) | 0.00404 (inactive) | 19.4% (inactive) | 23.4% (inactive) |
| COc1ccc(-c2cc(C(F)(F)F)nc(SCC(=O)NCc3ccco3)n2)cc1OC | 614 | -9.9% (inactive) | -5.9% (inactive) | 94 | -20.4% (inactive) | 103 | -0.304 (inactive) | -1.1e-05 (inactive) | 0.00529 (inactive) | 24.6% (inactive) | 23.2% (inactive) |
| CCOC(=O)CSc1nc2ccccc2c(=O)n1CCN1CCOCC1 | 513 | -3.4% (inactive) | -7.1% (inactive) | 96.3 | 4.2% (inactive) | 109 | -0.474 (inactive) | -1.3e-06 (inactive) | 0.00551 (inactive) | -2.06% (inactive) | 17.7% (inactive) |
| COc1cccc(C(=O)CSc2nnc(COc3cccc4cccnc34)o2)c1 | 558 | -6.3% (inactive) | -10.3% (inactive) | 117 | -1.4% (inactive) | 197 | -0.51 (inactive) | 3.4e-05 (inactive) | 0.00397 (inactive) | -8.03% (inactive) | -13.7% (inactive) |
| O=C(Nc1ccc(N2CCCC2=O)cc1)c1cccc(F)c1 | 226 | -5.9% (inactive) | 15.3% (inactive) | 90.3 | -11.4% (inactive) | 71.5 | -0.461 (inactive) | 2e-05 (inactive) | 0.00447 (inactive) | -49% (inactive) | -122% (inactive) |
| Cc1cc(C)n2nc3nc(N4CCCCC4)nc(-c4ccco4)c3c2n1 | 315 | -2.2% (inactive) | -24.4% (inactive) | 105 | -260% (inactive) | 86.7 | -0.433 (inactive) | 1e-05 (inactive) | 0.00465 (inactive) | 12.6% (inactive) | 2.12% (inactive) |
| CCC1Oc2ccccc2N(CC(=O)Nc2ccc(OC)cc2OC)C1=O (centres undefined) | 726 | 44.3% (active) | -17.4% (inactive) | 117 | -57% (inactive) | 127 | -0.533 (inactive) | -0.000132 (inactive) | 0.00464 (inactive) | -2.59% (inactive) | 4.28% (inactive) |
| CCOC(=O)CSc1nc2ccccc2c(=O)n1NC(=O)c1ccccc1 | 472 | -5.7% (inactive) | -2% (inactive) | 119 | 10.7% (inactive) | 92.2 | -0.445 (inactive) | 3.6e-06 (inactive) | 0.00551 (inactive) | 1.47% (inactive) | -19.8% (inactive) |
| O=C(CSc1ncnc2ccccc12)N1CCN(c2ccccc2)CC1 | 567 | -10.9% (inactive) | 10.5% (inactive) | 99.4 | 9.1% (inactive) | 108 | -0.47 (inactive) | 3.6e-05 (inactive) | 0.00572 (inactive) | 1.94% (inactive) | 15.7% (inactive) |
| O=C(CN1C(=O)COc2ccccc21)NCCCN1CCc2ccccc2C1 | 698 | -5.4% (inactive) | -7.3% (inactive) | 106 | -13.4% (inactive) | 106 | -0.625 (inactive) | 1.2e-05 (inactive) | 0.00746 (inactive) | 11.3% (inactive) | 33.1% (inactive) |
| CN(Cc1ccccc1)Cc1nc2c([nH]1)c(=O)[nH]c(=O)n2C | 276 | 12.9% (inactive) | -1.6% (inactive) | 96 | 69.5% (active) | 91.4 | -0.371 (inactive) | -0.000115 (inactive) | 0.0061 (inactive) | 7.51% (inactive) | 14.7% (inactive) |
| Cc1ccc(NCc2nnc(SCC(=O)N3CCCCC3)n2CC2CCCO2)c(C)c1 (centres undefined) | 484 | 3.6% (inactive) | -7.9% (inactive) | 95.1 | -63.1% (inactive) | 109 | -0.534 (inactive) | -1.9e-05 (inactive) | 0.00508 (inactive) | 20.5% (inactive) | 25.6% (inactive) |
| CCNC(=O)COc1ccc(Br)cc1Cl | 302 | 0% (inactive) | -7.5% (inactive) | 93.8 | 0.5% (inactive) | 109 | -0.547 (inactive) | 2.4e-05 (inactive) | 0.00609 (inactive) | -12.6% (inactive) | -57.4% (inactive) |
| CC(=O)c1nnn(-c2nc(N3CCCC3)nc(N(c3ccccc3)c3ccccc3)n2)c1C | 558 | 8.9% (inactive) | 2.6% (inactive) | 109 | 51.9% (inactive) | 95.1 | -0.58 (inactive) | -5.5e-05 (inactive) | 0.00803 (inactive) | 15.9% (inactive) | 26.9% (inactive) |
